# Laboratory results: ChEMBL document CHEMBL1126683, “Synthesis and antitumor activity of isodoxorubicin analogues” (J Med Chem, 1993)
# How the values were obtained:
# L1210 [1] = experiment: Growth inhibition of L1210 murine leukemia cells after 1 hr exposure in untreated control culture; assay type: functional, cell-based; details: Mus musculus, L1210, 1 h
# Outline: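 L1210 cells were exposed to graded concentrations for 1 h at 37 °C, washed twice in McCoy 5A, and plated at 5×10^2 cells/plate in an agar upper layer using a modified Hamburger–Salmon method. Plates were kept 5–7 days at 37 °C in 5% CO₂, 20% O₂, 95% humidity. Colonies >60 μm were counted as % of untreated control, and IC50 was read from dose–response curves.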
# A549 [2] = experiment: Growth inhibition of A 549 cell line by MTT reduction for 3 days of incubation time; assay type: functional, cell-based; details: Homo sapiens, A549, 72 h
# Outline: (§1)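 Exponentially growing A549 or HT29 cells were seeded at 5×10^3/mL in RPMI and exposed to graded concentrations for 72 h (37 °C, 5% CO₂), in quadruplicate wells. MTT was added at 65 h, followed by a further 7–24 h incubation. Formazan was dissolved in DMSO and read at 492 nm. Results were expressed as extinction ratio to medium-only control, and IC50 was taken as 50% growth inhibition.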
# HT-29 [3] = experiment: Growth inhibition of HT 29 cell line by MTT reduction for 3 days of incubation time; assay type: functional, cell-based; details: Homo sapiens, HT-29, 72 h; outline: as §1
# L1210 [4] = experiment: Growth inhibition of L1210 murine leukemia cells after 3 day exposure in MTT reduction assay; details: Mus musculus, L1210, 3 days
# HT-29 [5] = experiment: Growth inhibition of HT 29 cell line by MTT reduction for 7 days of incubation time; details: Homo sapiens, HT-29, 168 h
# Homo sapiens [6] = species: Homo sapiens; experiment: Activity against internally growing human tumor A-549 tested in subrenal capsule assay; assay type: functional
# Outline: (§2)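 Human tumors were grown intrarenally in a subrenal capsule assay. Tumor area of the treated group was scored against the control group as follows: >50%, between 10% and 50%, or <10% of control.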
# [7] = Evaluated for the degree of cross resistance as the ratio of degree of resistance of doxorubicin to degree of resistance of the compound; assay type: functional
# Outline: (§3)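 Colony (stem cell) assay comparing L1210 and L1210/ADM cells under continuous exposure, with the compound mixed into the agar upper layer before plating. Cells were plated at 5×10^2 per plate and incubated 5–7 days at 37 °C. Colonies >60 μm were counted relative to untreated control, and IC50 values were taken from dose–response curves to form the resistance ratios.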
# Homo sapiens [8] = species: Homo sapiens; experiment: Activity against internally growing human tumor LXF tested in subrenal capsule assay; assay type: functional; outline: as §2
# [9] = Evaluated for the degree of resistance as the ratio of IC50 L1210 / ADM to IC50 of L1210; assay type: functional; outline: as §3
# Homo sapiens [10] = species: Homo sapiens; experiment: Activity against internally growing human tumor HT-29 tested in subrenal capsule assay; assay type: functional; outline: as §2
# L1210 [11] = experiment: Growth inhibition of L1210/ADM murine leukemia cells after 3 day exposure in MTT assay; details: Mus musculus, L1210, 3 day
# Homo sapiens [12] = species: Homo sapiens; experiment: Activity against internally growing human tumor LXF / ADM tested in subrenal capsule assay; assay type: functional
# Outline: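 Tumors were resected at about 1/3 cm, cut into pieces of about 5 mm³, and retransplanted repeatedly until sensitivity was reduced. The subline was then tested in the subrenal capsule assay, with tumor area of the treated group scored as >50%, 10–50%, or <10% of control.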
# A549 [13] = experiment: cells; details: Homo sapiens, A549, 168 h
# L1210 [14] = experiment: Percentage ratio of mean survival time of treated animals to untreated controls for L1210 mouse leukemia treated by 3.1 mg / kg dosed intravenously on 1,5,and 9 days; details: route intravenous
Structure (SMILES),IC50 (L1210 [1]),IC50 (A549 [2]),IC50 (HT-29 [3]),IC50 (L1210 [4]),IC50 (HT-29 [5]),T/C (Homo sapiens [6]),Degree of cross resistance [7],T/C (Homo sapiens [8]),Degree of resistance [9],T/C (Homo sapiens [10]),IC50 (L1210 [11]),T/C (Homo sapiens [12]),IC50 (A549 [13]),T/C (L1210 [14])
CC1O[C@@H](O[C@H]2C[C@](O)(CO)Cc3c(O)c4c(c(O)c32)C(=O)c2ccccc2C4=O)C[C@@H](O)[C@@H]1NC(=O)C(F)(F)F (stereo partly specified),0.0064 µg/mL,0.011 µg/mL,0.026 µg/mL,0.015 µg/mL,,,,,,,,,,
CC1O[C@@H](O[C@H]2C[C@](O)(CO)Cc3c(O)c4c(c(O)c32)C(=O)c2ccccc2C4=O)C[C@@H](O)[C@@H]1N1CCOCC1 (stereo partly specified),0.21 µg/mL,0.054 µg/mL,0.13 µg/mL,0.15 µg/mL,,,,,,,,,,
CC1O[C@@H](O[C@H]2C[C@](O)(CO)Cc3c(O)c4c(c(O)c32)C(=O)c2ccccc2C4=O)C[C@@H](O)[C@@H]1N=[N+]=[N-] (stereo partly specified),0.26 µg/mL,0.24 µg/mL,0.46 µg/mL,0.13 µg/mL,,,,,,,,,,
COc1cccc2c1C(=O)c1c(O)c3c(c(O)c1C2=O)C[C@@](O)(C(=O)CO)C[C@@H]3O[C@H]1C[C@H](N)[C@H](O)[C@H](C)O1 [DOXORUBICIN],0.04 µg/mL,0.05 µg/mL,0.06 µg/mL,,0.02 µg/mL,>10%,100,<10%,45,>10%,0.9 µg/mL,>10%,0.02 µg/mL,
CC1O[C@@H](O[C@H]2C[C@](O)(CO)Cc3c(O)c4c(c(O)c32)C(=O)c2ccccc2C4=O)C[C@@H](O)[C@@H]1N.Cl (stereo partly specified),0.022 µg/mL,0.009 µg/mL,0.01 µg/mL,0.009 µg/mL,,>50%,24,>10%,11,>50%,0.1 µg/mL,>50%,,133%
